Measurements from ChEMBL document CHEMBL2311439, “New bis-thiazolium analogues as potential antimalarial agents: design, synthesis, and biological evaluation” (J Med Chem, 2013).
pIC50: −log10 of the molar value.

How the values were obtained:
Plasmodium falciparum = assay: Antiplasmodial activity against Plasmodium falciparum Nigeria infected in human erythrocytes assessed as incorporation of [3H]hypoxanthine after 48 hrs; format: functional, organism-based
In short: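 Nigerian-strain P. falciparum-infected erythrocytes at 1.5% final hematocrit and 0.6% parasitemia, grown in Hepes-buffered RPMI 1640 with 10% AB human serum. Drugs dissolved in DMSO, final DMSO ≤0.25%. Modified Desjardins test: [³H]hypoxanthine incorporation measured after 48 h drug contact. IC₅₀ is the concentration giving 50% growth inhibition. Two independent experiments.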

[1] = test system: Plasmodium vinckei petteri; assay: Antimalarial activity against Plasmodium vinckei petteri 279BY infected in Swiss mouse administered as ip qd for 4 days measured on day 5; format: functional
In short: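 Female Swiss mice infected intravenously with 10⁷ P. vinckei petteri 279BY parasites (parasitemia 0.5−1% on day 1). Compounds in DMSO, 0.9% NaCl or intralipid/DMSO (90/10) given ip once daily on days 1−4 postinfection. Parasitemia read on day 5. ED₅₀ is the dose giving 50% parasitemia inhibition, determined only when parasitemia fell by at least 85%. Three mice per dose.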

[2] = Oral bioavailability in Sprague-Dawley rat at 12 mg/kg; format: ADME, organism-based; settings: in vivo
Mus musculus = assay: Toxicity in ip dosed Swiss mouse administered for 4 days measured on day 5; format: organism-based; settings: in vivo, 96 h
Jurkat = assay: Cytotoxicity against human Jurkat cells after 24 hrs by [3H]thymidine incorporation assay; format: cell-based
In short: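 Human Jurkat lymphoblasts exposed to compounds for 24 h, then [³H]thymidine added to gauge viability. Values are means of two independent experiments run in duplicate, differing by less than 40%.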

[3] = Therapeutic index, ratio of ED50 for human Jurkat cells to IC50 for Plasmodium falciparum Nigeria infected in human erythrocytes; format: cell-based

SMILES | pIC50 (Plasmodium falciparum) | ED50 [1] [mg/kg] | also measured
Cc1c(CCOCCCCCCOCCc2sc[n+](C)c2C)sc[n+]1C | 6.92 | – | –
C/C(=C1\CCOC(=O)S1)N(C=O)CCCCCCCCCCCCN(C=O)/C(C)=C1\CCOC(=O)S1 | – | – | bioavailability [2]: 15%
Cc1c(CCO)sc[n+]1CCOc1ccc(Cc2ccc(OCC[n+]3csc(CCO)c3C)cc2)cc1.[Cl-].[Cl-] | 7.66 | > 1 | –
COCCc1sc[n+](CCOc2ccc(Cc3ccc(OCC[n+]4csc(CCOC)c4C)cc3)cc2)c1C.[Cl-].[Cl-] | 7.65 | > 1 | –
COCCc1sc[n+](CCOc2ccc(C(=O)c3ccc(OCC[n+]4csc(CCOC)c4C)cc3)cc2)c1C.[Cl-].[Cl-] | 7.10 | > 2 | Activity (Mus musculus): Non-toxic
COCCc1sc[n+](Cc2ccc(OCCCCCOc3ccc(C[n+]4csc(CCOC)c4C)cc3)cc2)c1C.[Cl-].[Cl-] | 6.50 | > 0.4 | –
Cc1c(CCO)sc[n+]1CCCc1ccc(CCC[n+]2csc(CCO)c2C)cc1.[Cl-].[Cl-] | 7.11 | > 0.5 | –
COCCc1sc[n+](CCCc2ccc(CCC[n+]3csc(CCOC)c3C)cc2)c1C.[Cl-].[Cl-] | 7.44 | > 1 | –
Cc1c(CCO)sc[n+]1CC#Cc1ccc(C#CC[n+]2csc(CCO)c2C)cc1 | 5.90 | – | –
COCCc1sc[n+](CC#Cc2ccc(C#CC[n+]3csc(CCOC)c3C)cc2)c1C | 6.38 | – | –
Cc1c(CCO)sc[n+]1CCC#Cc1ccc(C#CCC[n+]2csc(CCO)c2C)cc1 | 6.76 | – | –
Cc1c(CCOCc2cn(CCc3sc[n+](C)c3C)nn2)sc[n+]1C | 5.00 | – | –
Cc1c(CCOCc2cn(CCc3sc[n+](Cc4ccccc4)c3C)nn2)sc[n+]1Cc1ccccc1 | 6.19 | – | –
COCCc1sc[n+](CCCc2cn(CCc3sc[n+](C)c3C)nn2)c1C | 5.09 | – | –
COCCc1sc[n+](CCCc2cn(CCc3sc[n+](Cc4ccccc4)c3C)nn2)c1C | 5.15 | – | –
COCCc1sc[n+](CCCCCn2cc(CCC[n+]3csc(CCOC)c3C)nn2)c1C | 5.92 | – | –
Cc1c(CCO)sc[n+]1CCCCCCCCCCCC[n+]1csc(CCO)c1C.[Br-].[Br-] [ALBITIAZOLIUM BROMIDE] | – | 0.2 | selectivity ratio [3]: 150000; pIC50 (Jurkat): 3.46

The next lines start with results.

pIC50 (Plasmodium falciparum) | SMILES | ED50 [1] [mg/kg] | also measured
7.82 | Cc1c(CCOCCCCCCOCCc2sc[n+](Cc3ccccc3)c2C)sc[n+]1Cc1ccccc1 | – | –
7.69 | Cc1c(CCO)sc[n+]1CCCCc1ccc(CCCC[n+]2csc(CCO)c2C)cc1.[Cl-].[Cl-] | 1.2 | –
7.73 | COCCc1sc[n+](CCOc2ccc(-c3ccc(OCC[n+]4csc(CCOC)c4C)cc3)cc2)c1C.[Br-].[Br-] | > 0.6 | –
8.08 | COCCc1sc[n+](CCCCc2ccc(CCCC[n+]3csc(CCOC)c3C)cc2)c1C.[Cl-].[Cl-] | 0.13 | Activity (Mus musculus): Non-toxic
8.05 | COCCc1sc[n+](CCCCc2cccc(CCCC[n+]3csc(CCOC)c3C)c2)c1C.[Cl-].[Cl-] | > 1 | –
7.78 | Cc1c(CCO)sc[n+]1CCCCc1ccc(CCCC[n+]2csc(CCO)c2C)s1.[Cl-].[Cl-] | > 0.6 | –
8.57 | COCCc1sc[n+](CCCCc2ccc(CCCC[n+]3csc(CCOC)c3C)s2)c1C.[Cl-].[Cl-] | 0.28 | pIC50 (Jurkat): 4.20
8.17 | Cc1c(CCO)sc[n+]1CCCCc1ccc(CCCC[n+]2csc(CCO)c2C)c2ccccc12.[Cl-].[Cl-] | > 0.6 | –
8.68 | COCCc1sc[n+](CCCCc2ccc(CCCC[n+]3csc(CCOC)c3C)c3ccccc23)c1C.[Cl-].[Cl-] | > 0.6 | –
8.20 | COCCc1sc[n+](CCCCc2ccc3ccc(CCCC[n+]4csc(CCOC)c4C)cc3c2)c1C.[Cl-].[Cl-] | 0.5 | selectivity ratio [3]: 170000; pIC50 (Jurkat): 3.33
8.60 | COCCc1sc[n+](CCCCc2ccc(-c3ccc(CCCC[n+]4csc(CCOC)c4C)cc3)cc2)c1C.[Cl-].[Cl-] | 0.7 | –
